ChEMBL document CHEMBL1154177, “Special ergolines are highly selective, potent antagonists of the chemokine receptor CXCR3: discovery, characterization and preliminary SAR of a promising lead” (Bioorg Med Chem Lett, 2009)
In brackets after ≈: the same amount, converted by molar mass.

Tests used:
[1] = molecular target: T1, C-X-C chemokine receptor type 3 (Homo sapiens, UniProt P49682); experiment: Displacement of [125I]I-TAC from human CXCR3 expressed in CHO cells by scintillation proximity assay; format: cell-based
T1 sequence (P49682 whole entry): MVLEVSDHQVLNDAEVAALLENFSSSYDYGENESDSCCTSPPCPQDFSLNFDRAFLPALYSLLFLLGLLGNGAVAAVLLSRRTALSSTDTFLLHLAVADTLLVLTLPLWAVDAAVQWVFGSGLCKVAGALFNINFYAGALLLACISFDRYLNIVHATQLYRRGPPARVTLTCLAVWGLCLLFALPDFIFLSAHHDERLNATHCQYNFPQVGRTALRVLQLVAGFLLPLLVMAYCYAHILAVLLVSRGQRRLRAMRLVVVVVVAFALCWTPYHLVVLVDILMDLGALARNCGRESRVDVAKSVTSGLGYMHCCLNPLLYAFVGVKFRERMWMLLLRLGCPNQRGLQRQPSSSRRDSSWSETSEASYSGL
Summary of the method: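 Membranes came from CHO cells transfected with human CXCR3. Serial dilutions of inhibitor were incubated for 2 h at room temperature with 125I-labelled I-TAC (CXCL11), the membranes and WGA-coated PVT beads. Binding was read by scintillation proximity.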

[2] = molecular target: T1, C-X-C chemokine receptor type 3; experiment: Antagonist activity at human CXCR3 expressed in L1.2 cells assessed as inhibition of I-TAC-induced Ca2+ mobilization by FLIPR assay; format: functional, cell-based
Summary of the method: (§1)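 CXCR3-transfected L1.2 mouse pre-B cells were loaded with Fluo-4 and washed. They were pre-incubated with inhibitor for 2 h at room temperature, then stimulated with I-TAC. The transient rise in intracellular Ca2+ was read on a FLIPR.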

Cytochrome P450 2C9 = Cytochrome P450 2C9 (Homo sapiens, UniProt P11712); experiment: Inhibition of CYP2C9; format: ADME
Cytochrome P450 1A2 = Cytochrome P450 1A2 (Homo sapiens, UniProt P05177); experiment: Inhibition of CYP1A2; format: ADME
[3] = Solubility in pH 1.0 buffer; format: physicochemical
[4] = molecular target: 5-hydroxytryptamine receptor 2B (Homo sapiens, UniProt P41595); experiment: Inhibition of 5HT2B receptor
[5] = Fraction unbound in human; format: ADME, organism-based; conditions: in vivo
[6] = Solubility in pH 6.8 buffer; format: physicochemical
[7] = molecular target: 5-hydroxytryptamine receptor 2A (Homo sapiens, UniProt P28223); experiment: Inhibition of 5HT2A receptor
[8] = Lipophilicity, log P of the compound; format: physicochemical; conditions: octanol/water
[9] = molecular target: Beta-1 adrenergic receptor (Homo sapiens, UniProt P08588); experiment: Inhibition of adrenergic beta-1 receptor
D(2) dopamine receptor = D(2) dopamine receptor (Homo sapiens, UniProt P14416); experiment: Inhibition of dopamine D2 receptor
D(1A) dopamine receptor = D(1A) dopamine receptor (Homo sapiens, UniProt P21728); experiment: Inhibition of dopamine D1 receptor
[10] = molecular target: Alpha-2C adrenergic receptor (Homo sapiens, UniProt P18825); experiment: Inhibition of adrenergic Alpha-2C receptor
[11] = Fraction unbound in rat; format: ADME, organism-based; conditions: in vivo
Cytochrome P450 3A4 = Cytochrome P450 3A4 (Homo sapiens, UniProt P08684); experiment: Inhibition of CYP3A4; format: ADME
[12] = molecular target: Alpha-2A adrenergic receptor (Homo sapiens, UniProt P08913); experiment: Inhibition of adrenergic alpha2A receptor
Cytochrome P450 2C19 = Cytochrome P450 2C19 (Homo sapiens, UniProt P33261); experiment: Inhibition of CYP2C19; format: ADME
[13] = molecular target: T2, C-X-C chemokine receptor type 3 (Mus musculus, UniProt O88410); experiment: Antagonist activity at mouse CXCR3 expressed in L1.2 cells assessed as inhibition of I-TAC-induced Ca2+ mobilization by FLIPR assay; format: functional, cell-based; summary of the method: as §1
[14] = molecular target: 5-hydroxytryptamine receptor 6 (Homo sapiens, UniProt P50406); experiment: Inhibition of 5HT6 receptor
[15] = molecular target: 5-hydroxytryptamine receptor 7 (Homo sapiens, UniProt P34969); experiment: Inhibition of 5HT7 receptor
[16] = Inhibition of adrenergic alpha1 receptor
[17] = molecular target: T2, C-X-C chemokine receptor type 3; experiment: Displacement of [125I]I-TAC from mouse CXCR3 expressed in CHO cells by scintillation proximity assay; format: cell-based
[18] = molecular target: 5-hydroxytryptamine receptor 1A (Homo sapiens, UniProt P08908); experiment: Inhibition of 5HT1A receptor
[19] = molecular target: Voltage-gated inwardly rectifying potassium channel KCNH2 (Homo sapiens, UniProt Q12809); experiment: Inhibition of human ERG
Cytochrome P450 2D6 = Cytochrome P450 2D6 (Homo sapiens, UniProt P10635); experiment: Inhibition of CYP2D6; format: ADME
[20] = molecular target: 5-hydroxytryptamine receptor 2C (Homo sapiens, UniProt P28335); experiment: Inhibition of 5HT2C receptor
D(4) dopamine receptor = D(4) dopamine receptor (Homo sapiens, UniProt P21917); experiment: Inhibition of dopamine D4.4 receptor
D(3) dopamine receptor = D(3) dopamine receptor (Homo sapiens, UniProt P35462); experiment: Inhibition of dopamine D3 receptor
Sequence of D(3) dopamine receptor (P35462 whole entry): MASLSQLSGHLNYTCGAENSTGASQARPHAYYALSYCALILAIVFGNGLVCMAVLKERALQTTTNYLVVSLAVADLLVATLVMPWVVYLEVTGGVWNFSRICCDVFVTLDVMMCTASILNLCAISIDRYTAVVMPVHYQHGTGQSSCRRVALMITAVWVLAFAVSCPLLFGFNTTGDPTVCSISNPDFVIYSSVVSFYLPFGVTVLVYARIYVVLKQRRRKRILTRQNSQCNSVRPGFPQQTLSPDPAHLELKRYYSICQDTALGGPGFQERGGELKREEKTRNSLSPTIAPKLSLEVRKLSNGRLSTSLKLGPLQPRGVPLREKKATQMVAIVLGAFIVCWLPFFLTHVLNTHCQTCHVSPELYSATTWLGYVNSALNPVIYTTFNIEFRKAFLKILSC

Sequence of Beta-1 adrenergic receptor (P08588 whole entry): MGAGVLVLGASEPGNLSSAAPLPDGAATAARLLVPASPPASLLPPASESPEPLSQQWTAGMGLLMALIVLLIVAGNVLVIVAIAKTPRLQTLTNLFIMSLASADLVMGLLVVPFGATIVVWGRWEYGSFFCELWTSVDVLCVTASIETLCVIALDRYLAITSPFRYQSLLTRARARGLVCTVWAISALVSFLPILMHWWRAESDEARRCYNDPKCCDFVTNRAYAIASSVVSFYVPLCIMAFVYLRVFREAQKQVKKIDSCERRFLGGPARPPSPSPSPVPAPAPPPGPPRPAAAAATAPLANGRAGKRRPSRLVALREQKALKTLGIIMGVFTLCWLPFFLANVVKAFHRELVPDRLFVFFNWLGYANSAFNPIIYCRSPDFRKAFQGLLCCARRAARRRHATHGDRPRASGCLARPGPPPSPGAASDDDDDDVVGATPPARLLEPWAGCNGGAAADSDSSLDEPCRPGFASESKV
Sequence of Alpha-2A adrenergic receptor (P08913 whole entry): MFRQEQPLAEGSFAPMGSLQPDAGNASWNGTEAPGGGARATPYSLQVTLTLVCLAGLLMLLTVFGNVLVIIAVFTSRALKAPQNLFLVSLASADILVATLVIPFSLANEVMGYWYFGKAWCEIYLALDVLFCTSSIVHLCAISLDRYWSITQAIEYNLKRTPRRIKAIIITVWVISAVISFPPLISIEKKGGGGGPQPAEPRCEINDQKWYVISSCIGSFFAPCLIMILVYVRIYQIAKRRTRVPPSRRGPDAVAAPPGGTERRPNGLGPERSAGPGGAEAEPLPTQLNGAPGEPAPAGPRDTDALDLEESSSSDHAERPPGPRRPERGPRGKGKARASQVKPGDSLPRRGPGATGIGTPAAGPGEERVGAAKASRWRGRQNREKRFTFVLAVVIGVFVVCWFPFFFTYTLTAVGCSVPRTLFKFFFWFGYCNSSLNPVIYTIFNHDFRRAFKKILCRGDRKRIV
Sequence of 5-hydroxytryptamine receptor 6 (P50406 whole entry): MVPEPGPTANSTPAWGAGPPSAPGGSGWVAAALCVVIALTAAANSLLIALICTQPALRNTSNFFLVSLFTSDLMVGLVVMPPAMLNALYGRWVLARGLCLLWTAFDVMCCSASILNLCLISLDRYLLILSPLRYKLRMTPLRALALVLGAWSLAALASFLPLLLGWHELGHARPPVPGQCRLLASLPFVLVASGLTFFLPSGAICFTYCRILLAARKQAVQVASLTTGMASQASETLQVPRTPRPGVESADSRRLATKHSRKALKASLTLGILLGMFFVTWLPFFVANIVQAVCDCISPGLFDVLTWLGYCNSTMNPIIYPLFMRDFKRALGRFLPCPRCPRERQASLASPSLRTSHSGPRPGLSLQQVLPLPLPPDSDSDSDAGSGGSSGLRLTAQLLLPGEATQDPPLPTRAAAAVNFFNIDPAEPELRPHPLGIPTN
Sequence of 5-hydroxytryptamine receptor 2A (P28223 whole entry): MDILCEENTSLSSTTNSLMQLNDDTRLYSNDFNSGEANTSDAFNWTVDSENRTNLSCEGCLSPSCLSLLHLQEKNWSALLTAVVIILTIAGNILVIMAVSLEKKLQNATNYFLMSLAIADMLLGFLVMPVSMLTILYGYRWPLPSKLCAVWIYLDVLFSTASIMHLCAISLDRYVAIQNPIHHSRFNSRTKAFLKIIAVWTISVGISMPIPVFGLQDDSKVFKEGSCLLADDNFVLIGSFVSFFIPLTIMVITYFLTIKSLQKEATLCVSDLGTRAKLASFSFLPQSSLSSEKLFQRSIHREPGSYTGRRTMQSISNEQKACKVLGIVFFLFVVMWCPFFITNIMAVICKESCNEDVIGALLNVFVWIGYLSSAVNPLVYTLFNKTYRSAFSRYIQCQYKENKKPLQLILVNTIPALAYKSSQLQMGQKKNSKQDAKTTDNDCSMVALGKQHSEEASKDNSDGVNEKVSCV
Sequence of 5-hydroxytryptamine receptor 7 (P34969 whole entry): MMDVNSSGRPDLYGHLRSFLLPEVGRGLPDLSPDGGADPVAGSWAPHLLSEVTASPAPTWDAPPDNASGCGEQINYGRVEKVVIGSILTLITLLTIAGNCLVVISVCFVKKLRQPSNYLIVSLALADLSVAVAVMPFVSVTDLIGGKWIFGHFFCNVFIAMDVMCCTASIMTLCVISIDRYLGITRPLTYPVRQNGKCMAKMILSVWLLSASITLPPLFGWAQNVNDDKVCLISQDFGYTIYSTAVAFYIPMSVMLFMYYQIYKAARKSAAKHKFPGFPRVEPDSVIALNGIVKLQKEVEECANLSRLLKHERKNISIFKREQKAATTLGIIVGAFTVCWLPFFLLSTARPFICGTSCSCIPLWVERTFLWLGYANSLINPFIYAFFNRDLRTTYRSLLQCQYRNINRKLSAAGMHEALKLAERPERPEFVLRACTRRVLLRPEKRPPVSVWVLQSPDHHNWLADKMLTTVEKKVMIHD
T2 sequence (O88410 whole entry): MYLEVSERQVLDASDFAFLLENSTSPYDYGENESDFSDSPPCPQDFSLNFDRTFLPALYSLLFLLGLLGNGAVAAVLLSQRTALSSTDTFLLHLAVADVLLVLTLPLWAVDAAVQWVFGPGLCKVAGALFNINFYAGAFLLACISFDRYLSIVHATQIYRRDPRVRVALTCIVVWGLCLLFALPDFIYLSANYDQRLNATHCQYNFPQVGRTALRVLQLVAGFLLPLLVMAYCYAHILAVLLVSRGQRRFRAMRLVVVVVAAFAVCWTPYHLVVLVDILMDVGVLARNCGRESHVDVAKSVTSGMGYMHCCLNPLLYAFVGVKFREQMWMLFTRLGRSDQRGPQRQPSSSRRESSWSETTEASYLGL
Sequence of D(1A) dopamine receptor (P21728 whole entry): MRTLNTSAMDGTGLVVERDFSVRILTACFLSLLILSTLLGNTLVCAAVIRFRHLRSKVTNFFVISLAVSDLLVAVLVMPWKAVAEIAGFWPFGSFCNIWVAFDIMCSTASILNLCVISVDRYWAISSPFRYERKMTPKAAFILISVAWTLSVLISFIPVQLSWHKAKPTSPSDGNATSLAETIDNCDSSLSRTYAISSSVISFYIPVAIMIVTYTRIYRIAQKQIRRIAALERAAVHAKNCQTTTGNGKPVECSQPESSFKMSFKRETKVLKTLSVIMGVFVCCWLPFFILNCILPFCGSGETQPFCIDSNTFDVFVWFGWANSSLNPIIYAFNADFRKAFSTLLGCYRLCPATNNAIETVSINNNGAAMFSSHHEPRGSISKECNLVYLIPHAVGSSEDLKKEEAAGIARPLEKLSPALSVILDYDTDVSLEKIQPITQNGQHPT
Sequence of D(2) dopamine receptor (P14416 whole entry): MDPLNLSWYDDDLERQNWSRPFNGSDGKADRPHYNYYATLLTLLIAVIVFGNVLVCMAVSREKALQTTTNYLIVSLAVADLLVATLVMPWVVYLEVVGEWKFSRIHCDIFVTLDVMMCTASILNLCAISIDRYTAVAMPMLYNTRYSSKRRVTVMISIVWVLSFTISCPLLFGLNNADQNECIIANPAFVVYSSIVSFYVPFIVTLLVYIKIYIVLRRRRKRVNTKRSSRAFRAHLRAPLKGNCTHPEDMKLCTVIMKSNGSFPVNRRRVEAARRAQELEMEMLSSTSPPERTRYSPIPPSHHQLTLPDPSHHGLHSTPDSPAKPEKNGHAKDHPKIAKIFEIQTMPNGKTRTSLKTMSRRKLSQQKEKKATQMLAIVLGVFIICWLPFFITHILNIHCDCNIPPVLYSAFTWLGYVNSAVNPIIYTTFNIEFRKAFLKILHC
Sequence of 5-hydroxytryptamine receptor 2C (P28335 whole entry): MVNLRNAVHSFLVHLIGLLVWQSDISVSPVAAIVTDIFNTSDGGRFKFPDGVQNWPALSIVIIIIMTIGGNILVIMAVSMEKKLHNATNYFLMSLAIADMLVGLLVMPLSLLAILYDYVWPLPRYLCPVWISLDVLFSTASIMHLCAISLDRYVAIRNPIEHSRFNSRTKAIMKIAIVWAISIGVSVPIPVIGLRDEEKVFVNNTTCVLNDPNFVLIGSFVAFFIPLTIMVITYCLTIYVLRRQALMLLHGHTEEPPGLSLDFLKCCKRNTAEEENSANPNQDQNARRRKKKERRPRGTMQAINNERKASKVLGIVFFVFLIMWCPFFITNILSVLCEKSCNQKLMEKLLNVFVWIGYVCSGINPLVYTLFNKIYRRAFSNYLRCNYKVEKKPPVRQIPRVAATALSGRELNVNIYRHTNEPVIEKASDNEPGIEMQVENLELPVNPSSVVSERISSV
Sequence of 5-hydroxytryptamine receptor 2B (P41595 whole entry): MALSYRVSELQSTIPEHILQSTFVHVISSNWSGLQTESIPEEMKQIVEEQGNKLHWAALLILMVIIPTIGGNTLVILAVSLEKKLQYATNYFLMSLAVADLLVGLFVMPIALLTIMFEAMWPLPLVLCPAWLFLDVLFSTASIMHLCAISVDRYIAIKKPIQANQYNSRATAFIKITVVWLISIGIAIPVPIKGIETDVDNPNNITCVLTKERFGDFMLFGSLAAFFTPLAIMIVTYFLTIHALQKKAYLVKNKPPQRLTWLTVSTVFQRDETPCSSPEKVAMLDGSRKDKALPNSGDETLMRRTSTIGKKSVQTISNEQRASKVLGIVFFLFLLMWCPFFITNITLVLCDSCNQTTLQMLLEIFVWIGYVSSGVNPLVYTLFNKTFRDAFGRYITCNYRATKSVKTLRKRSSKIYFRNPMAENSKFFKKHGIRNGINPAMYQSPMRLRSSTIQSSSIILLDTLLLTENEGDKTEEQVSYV

`CCN(CC)C(=O)[C@@H]1C=C2c3cccc4[nH]cc(c34)C[C@H]2N(C(=O)N(C)c2ccccc2)C1` showed an IC50 [1] of over 10000 nM and an IC50 [2] of over 10000 nM.

Work on `CCN(CC)C(=O)[C@@H]1C=C2c3cccc4[nH]cc(c34)C[C@H]2N(C(=O)Nc2cc(OC)c(OC)c(OC)c2)C1` yielded an IC50 [1] of 3050 nM and an IC50 [2] of 564 nM.

`CCN(CC)C(=O)[C@@H]1C=C2c3cccc4[nH]cc(c34)C[C@H]2N(C(=O)NC2CCCCC2)C1` gave an IC50 [1] of 179 nM and an IC50 [2] of 78 nM.

`CCN(CC)C(=O)[C@@H]1C=C2c3cccc4c3c(cn4Cc3ccccc3)C[C@H]2N(C(=O)Nc2ccccc2)C1` gave an IC50 [1] of 590 nM and an IC50 [2] of 510 nM.

Work on `CCN(CC)C(=O)[C@@H]1C=C2c3cccc4[nH]cc(c34)C[C@H]2N(C(=O)Oc2ccccc2)C1` yielded an IC50 [1] of 803 nM and an IC50 [2] of 809 nM.

With `CCN(CC)C(=O)[C@@H]1C=C2c3cccc4c3c(cn4C)C[C@H]2N(C(=O)Nc2ccccc2)C1` the IC50 [1] was 220 nM and the IC50 [2] was 60 nM.

With `CCN(CC)C(=O)[C@@H]1CC2c3cccc4[nH]cc(c34)C[C@H]2N(C(=O)Nc2ccccc2)C1` (some centres not stated) the IC50 [1] was 5300 nM and the IC50 [2] was 1930 nM.

Compound `CCN(CC)C(=O)[C@@H]1C=C2c3cccc4[nH]cc(c34)C[C@H]2N(C(=O)Nc2ccccc2)C1` has an IC50 (Cytochrome P450 2C9) of over 10000 nM, an IC50 (Cytochrome P450 1A2) of over 10000 nM and a solubility [3] of 5 µg/mL (≈ 11.7 µM). It also gave an IC50 [4] of 2470 nM, a fraction unbound [5] of 0.01 and a solubility [6] of 5 µg/mL (≈ 11.7 µM). For the same compound, the IC50 [7] was 750 nM, the logP [8] was 4.2 and the IC50 [9] was 5760 nM. The IC50 (D(2) dopamine receptor) was 1590 nM, the IC50 (D(1A) dopamine receptor) was 4900 nM and the IC50 [10] was 215 nM. The fraction unbound [11] was 0.02, the IC50 (Cytochrome P450 3A4) was over 10000 nM and the IC50 [12] was 1930 nM. The IC50 (Cytochrome P450 2C19) was over 10000 nM, the IC50 [13] was 30 nM and the IC50 [14] was 9580 nM. For the same compound, the IC50 [15] was over 10000 nM, the IC50 [1] was 54 nM and the IC50 [16] was 4030 nM. It also gave an IC50 [17] of 200 nM, an IC50 [18] of 3600 nM and an IC50 [19] of over 30000 nM. It also gave an IC50 (Cytochrome P450 2D6) of over 10000 nM, an IC50 [20] of over 10000 nM and an IC50 [2] of 18 nM. For the same compound, the IC50 (D(4) dopamine receptor) was 2650 nM and the IC50 (D(3) dopamine receptor) was 660 nM.

With `CCN(CC)C(=O)[C@@H]1C=C2c3cccc4[nH]cc(c34)C[C@H]2N(C(=O)Nc2cccnc2)C1` the IC50 [1] was 285 nM and the IC50 [2] was 67 nM.

For `CCN(CC)C(=O)[C@@H]1C=C2c3cccc4[nH]cc(c34)C[C@H]2NC1`, the IC50 [4] was 54 nM, the IC50 [7] was 6 nM and the IC50 [9] was over 10000 nM. It also gave an IC50 (D(2) dopamine receptor) of over 10000 nM, an IC50 (D(1A) dopamine receptor) of over 10000 nM and an IC50 [10] of over 10000 nM. It also gave an IC50 [12] of over 10000 nM, an IC50 [14] of 16 nM and an IC50 [15] of 143 nM. It also gave an IC50 [1] of over 10000 nM, an IC50 [16] of over 10000 nM and an IC50 [20] of 1290 nM. It also gave an IC50 (D(4) dopamine receptor) of over 10000 nM and an IC50 (D(3) dopamine receptor) of over 10000 nM.

Work on `CCN(CC)C(=O)[C@H]1C=C2c3cccc4[nH]cc(c34)C[C@H]2N(C(=O)Nc2ccccc2)C1` yielded an IC50 [1] of over 10000 nM.

`CCN(CC)C(=O)[C@@H]1C=C2c3cccc4[nH]cc(c34)C[C@H]2N(C(=O)Nc2cccc(C)c2)C1` gave an IC50 [1] of 231 nM and an IC50 [2] of 45 nM.

For `CCN(CC)C(=O)[C@@H]1C=C2c3cccc4[nH]cc(c34)C[C@H]2N(C(=O)Nc2ccccc2C)C1`, the IC50 [1] was 146 nM and the IC50 [2] was 28 nM.

With `CCN(CC)C(=O)[C@@H]1C=C2c3cccc4[nH]cc(c34)C[C@H]2N(C(=O)Nc2ccccn2)C1` the IC50 [1] was 428 nM and the IC50 [2] was 62 nM.

`CCN(CC)C[C@@H]1C=C2c3cccc4[nH]cc(c34)C[C@H]2N(C(=O)Nc2ccccc2)C1` gave an IC50 [1] of over 10000 nM and an IC50 [2] of over 10000 nM.

`CCN(CC)C(=O)[C@@H]1C=C2c3cccc4[nH]cc(c34)C[C@H]2N(C(=O)Nc2ccc(C)cc2)C1` gave an IC50 [1] of 313 nM and an IC50 [2] of 100 nM.

`CCN(CC)C(=O)[C@@H]1C=C2c3cccc4[nH]cc(c34)C[C@H]2N(C(=O)Nc2ccncc2)C1` gave an IC50 [1] of 2000 nM and an IC50 [2] of 6800 nM.
